Data taken from ChEMBL document CHEMBL4376814, “Novel cyclin-dependent kinase 9 (CDK9) inhibitor with suppression of cancer stemness activity against non-small-cell lung cancer” (Eur J Med Chem, 2019).
pIC50: −log10 of the molar value. Calls of active or inactive are those of the source. The rule behind the calls is not given here.

Columns and labels:
SiHa = assay: Antiproliferative activity against human SiHa cells assessed as inhibition of cell viability at 10 uM after 72 hrs by CCK-8 assay relative to control; type: functional
How it was run: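 Single-concentration viability screen using CCK-8. Cells were seeded at 3000/well and treated for 72 h. A450 read after 1-4 h with reagent. Percent inhibition calculated against untreated control and blank wells as (Ac−As)/(Ac−Ab)×100%.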

MDA-MB-231 = assay: Antiproliferative activity against human MDA-MB-231 cells assessed as inhibition of cell viability after 72 hrs by CCK-8 assay; type: functional, cell-based; settings: MDA-MB-231, 72 h
How it was run: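 Cells kept at 37 °C, 5% CO2 in DMEM or RPMI-1640 with 10% FBS and 1% penicillin/streptomycin, then seeded at 3000 cells/well (adherent) or 10,000 cells/well (suspension). Exposed to a range of concentrations for 72 h. CCK-8 added for 1-4 h before reading A450. […] Three independent experiments.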

A549 [1] = assay: Induction of apoptosis in human A549 cells assessed as early apoptotic cells at 1 uM after 48 hrs by AnnexinV-FITC/PI staining-based flow cytometric analysis (reference value: 2.91%); type: functional
A549 [2] = assay: Induction of apoptosis in human A549 cells assessed as late apoptotic cells at 0.5 uM after 48 hrs by AnnexinV-FITC/PI staining-based flow cytometric analysis (reference value: 7.66%); type: functional
NCI-H1299 [3] = assay: Induction of apoptosis in human H1299 cells assessed as late apoptotic cells at 0.5 uM after 48 hrs by AnnexinV-FITC/PI staining-based flow cytometric analysis (reference value: 1.77%); type: functional
A549 [4] = assay: Induction of apoptosis in human A549 cells assessed as decrease in Bcl-2 protein expression at 0.25 to 1 uM after 24 hrs by Western blot analysis; type: functional, cell-based
How it was run: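 A549 or H1299 cells exposed to the indicated concentrations for 24 h. Protein extracts then immunoblotted for apoptosis-pathway proteins (Bcl2, Bim, cleaved caspase 3).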

NCI-H1299 [5] = assay: Inhibition of tumorsphere formation in human H1299 cells after 2 weeks by microscopic analysis; type: functional, cell-based
NCI-H1299 [6] = assay: Inhibition of tumorsphere formation in human H1299 cells assessed as decrease in number of spheres at 0.25 to 1 uM after 2 weeks by microscopic analysis; type: functional, cell-based
A549 [7] = assay: Downregulation of OCT4 in human A549 cells at 0.25 to 1 uM by Western blot analysis; type: functional, cell-based
NCI-H1299 [8] = assay: Downregulation of SOX2 in human H1299 cells at 0.25 to 1 uM by Western blot analysis; type: functional, cell-based
[9] = target: Dual specificity mitogen-activated protein kinase kinase 3 (Homo sapiens) (UniProt P46734); assay: Inhibition of human MKK3 at 1 uM by radiometric method relative to control
How it was run: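 Percent inhibition of kinase activity at a single compound concentration, measured by the outsourced Eurofins KinaseProfiler panel. Values are the mean of two independent experiments.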

[10] = target: Eukaryotic translation initiation factor 2-alpha kinase 3 (Homo sapiens) (UniProt Q9NZJ5); assay: Inhibition of recombinant human PEK (536 to end residues) at 1 uM using RSRSRSRSRSRSR as substrate measured after 40 mins in presence of [gamma33P]ATP by scintillation counting method relative to control
[11] = target: Platelet-derived growth factor receptor beta (Homo sapiens) (UniProt P09619); assay: Inhibition of recombinant human PDGFRbeta (557 to end residues) at 1 uM using poly[Glu:Tyr] (4:1) as substrate measured after 40 mins in presence of [gamma33P]ATP by scintillation counting method relative to control
[12] = system: Mast/stem cell growth factor receptor Kit (Homo sapiens), P10721 [D816V]; assay: Inhibition of recombinant human cKit (544 to end residues) D816V mutant at 1 uM using poly(Glu, Tyr) 4:1 as substrate measured after 40 mins in presence of [gamma33P]ATP by scintillation counting method relative to control
How it was run: (§1)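 Single-point inhibition at 1 µM was measured in the Eurofins KinaseProfiler panel. Values are the mean of two independent experiments.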

[13] = system: Mast/stem cell growth factor receptor Kit (Homo sapiens), P10721 [V560G]; assay: Inhibition of recombinant human cKit (544 to end residues) V560G mutant at 1 uM using GGMEDIYFEFMGGKKK as substrate measured after 40 mins in presence of [gamma33P]ATP by scintillation counting method relative to control; how it was run: as §1
[14] = system: Fibroblast growth factor receptor 1 (Homo sapiens), P11362 [V561M]; assay: Inhibition of recombinant human FGFR1 V561M mutant (456 to 765 residues) at 1 uM using GGEEEEYFELVKKKK as substrate measured after 40 mins in presence of [gamma33P]ATP by scintillation counting method relative to control
[15] = target: Fibroblast growth factor receptor 2 (Homo sapiens) (UniProt P21802); assay: Inhibition of recombinant human FGFR2 (456 to 770 residues) at 1 uM using poly(Glu, Tyr) 4:1 as substrate measured after 40 mins in presence of [gamma33P]ATP by scintillation counting method relative to control
[16] = target: Vascular endothelial growth factor receptor 1 (Homo sapiens) (UniProt P17948); assay: Inhibition of recombinant human Flt1 (783 to end residues) at 1 uM using KKKSPGEYVNIEFG as substrate measured after 40 mins in presence of [gamma33P]ATP by scintillation counting method relative to control
[17] = target: Tyrosine-protein kinase ITK/TSK (Homo sapiens) (UniProt Q08881); assay: Inhibition of recombinant human ITK (352 to 617 residues) at 1 uM using myelin basic protein as substrate measured after 40 mins in presence of [gamma33P]ATP by scintillation counting method relative to control
Homo sapiens = species on record: Homo sapiens; assay: Inhibition of recombinant full-length human JNK2alpha2 S51N mutant at 1 uM using ATF2 as substrate measured after 40 mins in presence of [gamma33P]ATP by scintillation counting method relative to control
[18] = target: Vascular endothelial growth factor receptor 2 (Homo sapiens) (UniProt P35968); assay: Inhibition of recombinant human KDR (790 to end residues) at 1 uM using MBP as substrate measured after 40 mins in presence of [gamma33P]ATP by scintillation counting method relative to control
[19] = target: Serine-protein kinase ATM (Homo sapiens) (UniProt Q13315); assay: Inhibition of recombinant full-length human ATM at 1 uM using GST-cMyc-p53 as substrate measured after 40 mins by ELISA relative to control
[20] = system: PI3-kinase p110-alpha/p85-alpha (Homo sapiens), P27986+P42336 [H1047R]; assay: Inhibition of recombinant full-length human PI3K p110alpha/p85alpha H1047R mutant at 1 uM using phosphatidylinositol-4, 5-bisphosphate as substrate measured after 40 mins by fluorescence assay relative to control
[21] = target: Phosphatidylinositol 4-phosphate 5-kinase type-1 gamma (Homo sapiens) (UniProt O60331); assay: Inhibition of recombinant full-length human PIP5K1gamma at 1 uM using phosphatidylinositol 4-phosphate as substrate measured after 40 mins by HTRF assay relative to control
Phosphatidylinositol 4-phosphate 5-kinase type-1 gamma (Homo sapiens), sequence (O60331 whole entry): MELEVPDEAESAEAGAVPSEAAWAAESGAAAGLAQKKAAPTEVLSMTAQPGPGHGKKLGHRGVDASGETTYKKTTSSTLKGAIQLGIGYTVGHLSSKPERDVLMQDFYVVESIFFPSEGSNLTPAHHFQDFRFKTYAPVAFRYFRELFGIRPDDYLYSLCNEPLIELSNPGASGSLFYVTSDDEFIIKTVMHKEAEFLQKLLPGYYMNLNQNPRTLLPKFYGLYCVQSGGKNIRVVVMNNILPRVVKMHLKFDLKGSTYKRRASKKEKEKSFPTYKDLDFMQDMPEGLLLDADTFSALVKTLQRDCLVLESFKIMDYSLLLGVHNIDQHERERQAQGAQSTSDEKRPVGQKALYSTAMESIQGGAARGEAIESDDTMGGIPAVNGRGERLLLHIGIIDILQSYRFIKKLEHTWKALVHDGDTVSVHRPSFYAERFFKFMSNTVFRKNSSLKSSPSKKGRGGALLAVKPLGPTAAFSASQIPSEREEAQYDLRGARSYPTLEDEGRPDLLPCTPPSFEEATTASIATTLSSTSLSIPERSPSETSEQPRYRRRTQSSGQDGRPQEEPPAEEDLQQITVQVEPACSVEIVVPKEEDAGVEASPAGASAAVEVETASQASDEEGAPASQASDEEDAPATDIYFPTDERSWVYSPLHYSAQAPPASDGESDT

Vascular endothelial growth factor receptor 2 (Homo sapiens), sequence (P35968 whole entry): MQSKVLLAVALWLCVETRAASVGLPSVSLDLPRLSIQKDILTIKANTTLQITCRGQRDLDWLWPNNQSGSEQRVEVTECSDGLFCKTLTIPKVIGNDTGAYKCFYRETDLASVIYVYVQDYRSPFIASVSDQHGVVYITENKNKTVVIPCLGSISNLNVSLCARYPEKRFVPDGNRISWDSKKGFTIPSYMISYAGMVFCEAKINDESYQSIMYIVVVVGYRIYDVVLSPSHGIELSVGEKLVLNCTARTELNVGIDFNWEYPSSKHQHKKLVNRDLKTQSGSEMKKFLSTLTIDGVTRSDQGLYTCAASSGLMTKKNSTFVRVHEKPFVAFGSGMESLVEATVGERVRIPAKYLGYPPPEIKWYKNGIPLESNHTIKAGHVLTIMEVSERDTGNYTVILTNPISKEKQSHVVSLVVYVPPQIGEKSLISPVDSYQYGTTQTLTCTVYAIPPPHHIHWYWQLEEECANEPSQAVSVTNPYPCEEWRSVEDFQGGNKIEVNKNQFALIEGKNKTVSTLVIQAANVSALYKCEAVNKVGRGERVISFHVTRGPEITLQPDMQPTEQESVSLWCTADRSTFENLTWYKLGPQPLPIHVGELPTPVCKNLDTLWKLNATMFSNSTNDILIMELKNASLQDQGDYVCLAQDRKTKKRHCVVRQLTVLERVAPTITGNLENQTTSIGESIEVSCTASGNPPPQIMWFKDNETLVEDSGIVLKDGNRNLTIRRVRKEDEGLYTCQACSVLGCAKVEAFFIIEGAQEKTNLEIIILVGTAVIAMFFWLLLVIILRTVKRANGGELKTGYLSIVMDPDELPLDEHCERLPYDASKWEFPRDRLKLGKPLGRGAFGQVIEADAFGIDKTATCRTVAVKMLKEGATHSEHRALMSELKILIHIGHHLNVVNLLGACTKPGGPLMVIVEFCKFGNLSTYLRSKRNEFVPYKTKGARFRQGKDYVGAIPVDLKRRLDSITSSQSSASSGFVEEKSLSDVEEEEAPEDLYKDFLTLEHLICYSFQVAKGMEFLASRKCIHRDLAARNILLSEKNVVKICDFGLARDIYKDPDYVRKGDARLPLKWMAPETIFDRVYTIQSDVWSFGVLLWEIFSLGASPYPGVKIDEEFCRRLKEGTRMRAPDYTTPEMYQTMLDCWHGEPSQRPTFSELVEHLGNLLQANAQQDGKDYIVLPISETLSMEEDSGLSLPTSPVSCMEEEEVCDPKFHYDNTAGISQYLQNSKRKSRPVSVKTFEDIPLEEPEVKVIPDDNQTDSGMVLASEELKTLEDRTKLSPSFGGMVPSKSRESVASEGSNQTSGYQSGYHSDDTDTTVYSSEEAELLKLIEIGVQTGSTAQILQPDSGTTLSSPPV
Dual specificity mitogen-activated protein kinase kinase 3 (Homo sapiens), sequence (P46734 whole entry): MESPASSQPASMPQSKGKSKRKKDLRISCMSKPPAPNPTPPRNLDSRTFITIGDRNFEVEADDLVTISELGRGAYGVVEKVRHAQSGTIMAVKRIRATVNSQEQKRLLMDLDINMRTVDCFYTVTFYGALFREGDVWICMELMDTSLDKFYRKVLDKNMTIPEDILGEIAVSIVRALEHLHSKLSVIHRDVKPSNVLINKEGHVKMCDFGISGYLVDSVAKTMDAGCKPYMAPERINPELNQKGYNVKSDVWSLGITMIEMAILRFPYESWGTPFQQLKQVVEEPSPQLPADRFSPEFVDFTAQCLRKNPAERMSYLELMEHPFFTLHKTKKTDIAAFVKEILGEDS
Vascular endothelial growth factor receptor 1 (Homo sapiens), sequence (P17948 whole entry, the tested form may be a part): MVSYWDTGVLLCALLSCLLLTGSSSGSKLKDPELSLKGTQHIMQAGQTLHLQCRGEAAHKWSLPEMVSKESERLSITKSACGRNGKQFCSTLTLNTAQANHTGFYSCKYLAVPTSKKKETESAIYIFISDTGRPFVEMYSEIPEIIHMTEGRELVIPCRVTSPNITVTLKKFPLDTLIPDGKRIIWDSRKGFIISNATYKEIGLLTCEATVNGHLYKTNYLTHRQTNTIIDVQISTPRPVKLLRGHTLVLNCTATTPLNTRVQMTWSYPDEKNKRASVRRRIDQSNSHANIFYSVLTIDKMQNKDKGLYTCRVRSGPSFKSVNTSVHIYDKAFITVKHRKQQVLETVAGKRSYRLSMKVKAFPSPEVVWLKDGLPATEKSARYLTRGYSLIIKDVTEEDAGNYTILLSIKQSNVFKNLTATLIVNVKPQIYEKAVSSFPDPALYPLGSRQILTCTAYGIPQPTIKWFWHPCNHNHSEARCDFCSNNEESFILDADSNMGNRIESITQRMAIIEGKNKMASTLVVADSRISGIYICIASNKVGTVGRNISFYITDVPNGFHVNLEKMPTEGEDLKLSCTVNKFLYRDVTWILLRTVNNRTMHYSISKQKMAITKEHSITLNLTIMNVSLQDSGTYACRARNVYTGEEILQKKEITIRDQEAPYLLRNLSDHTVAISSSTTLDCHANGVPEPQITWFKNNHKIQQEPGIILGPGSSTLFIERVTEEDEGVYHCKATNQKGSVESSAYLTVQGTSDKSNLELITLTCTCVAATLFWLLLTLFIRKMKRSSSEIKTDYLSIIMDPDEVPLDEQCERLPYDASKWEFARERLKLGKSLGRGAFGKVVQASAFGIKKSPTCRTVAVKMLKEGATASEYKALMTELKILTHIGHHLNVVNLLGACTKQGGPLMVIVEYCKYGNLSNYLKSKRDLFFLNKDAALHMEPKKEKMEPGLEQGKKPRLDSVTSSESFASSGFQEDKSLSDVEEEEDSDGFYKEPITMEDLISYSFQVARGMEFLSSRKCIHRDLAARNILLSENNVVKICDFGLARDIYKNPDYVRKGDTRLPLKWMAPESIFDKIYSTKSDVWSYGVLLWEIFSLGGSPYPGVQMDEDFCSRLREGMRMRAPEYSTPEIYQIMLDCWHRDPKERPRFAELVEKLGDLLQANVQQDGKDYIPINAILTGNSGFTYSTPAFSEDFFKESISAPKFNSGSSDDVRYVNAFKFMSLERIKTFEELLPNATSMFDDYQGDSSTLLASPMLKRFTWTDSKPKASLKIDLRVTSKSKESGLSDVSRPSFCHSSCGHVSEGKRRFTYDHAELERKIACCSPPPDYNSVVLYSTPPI
Fibroblast growth factor receptor 1 (Homo sapiens), P11362 [V561M], sequence (P11362 whole entry V561M, the tested form may be a part): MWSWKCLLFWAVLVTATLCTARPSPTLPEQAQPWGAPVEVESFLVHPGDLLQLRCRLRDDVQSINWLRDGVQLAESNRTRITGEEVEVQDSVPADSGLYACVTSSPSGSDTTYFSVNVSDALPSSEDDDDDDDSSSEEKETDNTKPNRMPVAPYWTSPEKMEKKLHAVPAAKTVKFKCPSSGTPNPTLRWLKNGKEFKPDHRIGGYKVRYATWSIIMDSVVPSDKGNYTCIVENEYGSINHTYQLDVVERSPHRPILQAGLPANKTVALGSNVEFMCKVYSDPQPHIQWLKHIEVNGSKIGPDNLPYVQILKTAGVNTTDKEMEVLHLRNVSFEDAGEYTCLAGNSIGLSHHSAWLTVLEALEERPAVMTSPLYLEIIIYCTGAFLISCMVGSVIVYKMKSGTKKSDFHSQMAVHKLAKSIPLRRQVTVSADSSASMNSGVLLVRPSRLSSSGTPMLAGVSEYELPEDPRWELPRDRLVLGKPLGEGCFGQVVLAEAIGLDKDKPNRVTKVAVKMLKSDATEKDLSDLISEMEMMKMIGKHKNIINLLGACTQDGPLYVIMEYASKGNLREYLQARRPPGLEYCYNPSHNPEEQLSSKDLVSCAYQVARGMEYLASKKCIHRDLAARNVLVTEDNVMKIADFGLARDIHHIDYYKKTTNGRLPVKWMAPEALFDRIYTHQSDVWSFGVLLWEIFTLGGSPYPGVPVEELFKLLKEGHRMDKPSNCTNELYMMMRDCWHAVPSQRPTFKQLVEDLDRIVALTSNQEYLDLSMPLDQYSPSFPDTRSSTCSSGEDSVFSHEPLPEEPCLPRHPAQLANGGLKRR

Compound `CN(C)C(=O)c1cc2cnc(Nc3ccc(NC(=O)CCCCCCCN=C=S)cc3)nc2n1C1CCCC1` has an inhibition at 10 µM (SiHa) of 97%, a pIC50 (MDA-MB-231) of 5.52 and an Activity (A549 [1]) of 1.06%. The Activity (A549 [2]) was 13.8%, the Activity (NCI-H1299 [3]) was 3.64% and the Activity (A549 [4]) was “Active”. For the same compound, the inhibition (NCI-H1299 [5]) was “Dose-dependent effect”, the inhibition (NCI-H1299 [6]) was “Active” and the Activity (A549 [7]) was “Active”. For the same compound, the Activity (NCI-H1299 [8]) was “Active”, the inhibition [9] was 23% and the inhibition [10] was 6%. It also gave an inhibition [11] of 2%, an inhibition [12] of 11% and an inhibition [13] of 54%. It also gave an inhibition [14] of 86%, an inhibition [15] of 27% and an inhibition [16] of 71%. For the same compound, the inhibition [17] was 91%, the inhibition (Homo sapiens) was 40% and the inhibition [18] was 56%. It also gave an inhibition [19] of 6%, an inhibition [20] of 2% and an inhibition [21] of 0%.
